In ChEMBL document CHEMBL1932932, “Natural product libraries to accelerate the high-throughput discovery of therapeutic leads” (J Nat Prod, 2011):
Converted amounts (≈) assume the structure as drawn. The source made the active and inactive calls. The calls are words filed in the database; no cut-off is given here.

Assays:
[1] = tested on: U-937; test: Antiproliferative activity against human U937 cells assessed as cell viability after 96 hrs by CellTiter-Glo luminescence assay; assay type: functional, cell-based; details: U-937, 96 h
Method in brief: (§1)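 Cells grown in 96-well plates with no compound or continuous exposure to 1.5–50 000 nM for 96 h. Growth was read by CellTiter-Glo luminescence. IC50 is the concentration giving 50% growth inhibition versus untreated cells. Two separate replicate experiments were run.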

[2] = tested on: HeLa; test: Induction of microfilament disruption in human HeLa cells at 20 ug/ml after 24 hrs by Hoechst staining-based fluorescence microscopic analysis; assay type: functional, cell-based
Method in brief: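 HeLa cells (1500/well, 384-well) were seeded and incubated overnight at 37 °C, 5% CO2, then samples were pin-transferred. After 24 h cells were fixed in 4% formaldehyde for 20 min, permeabilised with 0.5% Triton X-100 for 10 min and blocked with 2% BSA. Actin was stained with rhodamine-phalloidin and DNA with Hoechst 33342. Images were taken by automated fluorescence microscopy at 10×.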

[3] = tested on: MDA-MB-435; test: Antiproliferative activity against human MDA-MB-435 cells assessed as cell viability after 96 hrs by CellTiter-Glo luminescence assay; assay type: functional, cell-based; details: MDA-MB-435, 96 h; method in brief: as §1
[4] = Antiproliferative activity against human H522-T1 cells assessed as cell viability after 96 hrs by CellTiter-Glo luminescence assay; assay type: functional, cell-based; details: H522-T1, 96 h; method in brief: as §1
[5] = tested on: HT-29; test: Antiproliferative activity against human HT-29 cells assessed as cell viability after 96 hrs by CellTiter-Glo luminescence assay; assay type: functional, cell-based; details: HT-29, 96 h; method in brief: as §1
[6] = tested on: Trypanosoma brucei brucei; test: Antitrypanosomal activity against Trypanosoma brucei brucei clone 427-221a assessed as growth inhibition after 40 hrs by ATP-bioluminescence assay; assay type: functional, organism-based
Method in brief: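 Bloodstream-form parasites (1×10^4/well) were grown in HMI-9 with 10% FBS, 10% Serum Plus and penicillin/streptomycin at 37 °C, 5% CO2. Samples were tested at 12.5 and 1.25 µg/mL, or serially diluted 25–0.001 µg/mL for IC50, at 0.5% final DMSO. Incubation was 40 h. ATP was read by CellTiter-Glo. Log10 signals were converted to % inhibition against 0.5% DMSO and 50 µM thimerosal controls, and curves were fitted.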

[7] = tested on: HeLa; test: Stabilization of microtubule in human HeLa cells at 20 ug/ml after 24 hrs by Hoechst staining-based fluorescence microscopic analysis; assay type: functional, cell-based
[8] = tested on: RAW264.7; test: Cytotoxicity against mouse RAW264.7 cells assessed as cell viability […] by MTT assay; assay type: functional; details: in the assay text read “20 hrs” for “24 hrs”
Method in brief: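 MTT test on extracts at 10 µg/mL and library fractions at 20 µg/mL, dissolved in DMSO. RAW264.7 cells were exposed for 20 h. MTT was then added for 2 h, the medium removed, formazan dissolved in DMSO, and absorbance read at 570 nm.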

[9] = tested on: RAW264.7; test: Cytotoxicity against mouse RAW264.7 cells assessed as cell viability at 10 uM after 20 hrs by MTT assay
[10] = tested on: PC-3; test: Cytotoxicity against human PC3 cells assessed as cell viability at 10 uM after 24 hrs by MTT assay; assay type: functional, cell-based

Compound	IC50 [1] [µg/mL]	Activity [2]	IC50 [3] [µg/mL]	IC50 [4] [µg/mL]	IC50 [5] [µg/mL]	IC50 [6] [µg/mL]	Activity [7]	Activity [8] [µM]	Activity [9]	Activity [10]
C=C1C[C@H](C)C[C@@H]2CC=C[C@@H](C/C=C\C(=O)O[C@H]3C[C@@H](O[C@H]3/C=C/[C@@H]3CC(C)=CC(=O)O3)[C@@H](O)[C@@H](O)C1)O2 [FIIJIANOLIDE D]	> 2.5	Active	> 2.5	> 2.5	> 2.5	1.4 (≈ 2.65 µM)	inactive	–	–	–
C=C1C[C@H](C)C[C@@H]2CC=C[C@@H](C/C=C\C(=O)O[C@H]([C@@H](O)/C=C/[C@@H]3CC(C)=CCO3)C[C@@H]3O[C@H]3[C@@H](O)C1)O2 [FIJIANOLIDE B]	0.003 (≈ 0.00583 µM)	Active	0.002 (≈ 0.00389 µM)	0.002 (≈ 0.00389 µM)	0.003 (≈ 0.00583 µM)	0.08 (≈ 0.155 µM)	inactive	–	–	–
C[C@]12CCC[C@](C)(C(=O)O)[C@@H]1CC[C@@]1(C)c3cocc3CC[C@H]21	–	–	–	–	–	–	–	>90	–	–
COc1cccc2c1C(=O)c1c(O)c3c(c(O)c1C2=O)C[C@@](O)(C(=O)CO)C[C@@H]3O[C@H]1C[C@H](N)[C@H](O)[C@H](C)O1	–	–	–	–	–	–	–	–	Active	Active
C/C1=C/C(=O)O[C@@H]2C[C@@H](CC[C@H](C)/C=C\C=C\CC1)O[C@@](O)([C@@H]1CSC(=O)N1)C2 [LATRUNCULIN A]	0.07 (≈ 0.166 µM)	inactive	0.04 (≈ 0.0949 µM)	0.06 (≈ 0.142 µM)	0.08 (≈ 0.19 µM)	1.2 (≈ 2.85 µM)	Active	–	–	–
C=CC/C=C\Cc1csc(C(C)(C)[C@H](O)C/C=C\C(=C)CCNC(=O)OC)n1 [MYCOTHIAZOLE]	0.01 (≈ 0.0247 µM)	inactive	1 (≈ 2.47 µM)	1 (≈ 2.47 µM)	0.7 (≈ 1.73 µM)	6.7 (≈ 16.6 µM)	inactive	–	–	–
C=C1C[C@H](C)C[C@@H]2CC=C[C@@H](C/C=C\C(=O)O[C@H]3C[C@@H](O[C@@]3(/C=C/[C@@H]3CC(C)=CCO3)OC)[C@@H](O)[C@@H](O)C1)O2	> 2.5	Active	> 2.5	> 2.5	> 2.5	> 10	–	–	–	–
COC(=O)/C=C1/CC[C@]2(C)[C@@H](C)CCC[C@]2(C)C1=O [METHYL AIGNOPSANOATE]	> 2.5	inactive	> 2.5	> 2.5	> 2.5	> 10	inactive	–	–	–
COC(CC1=CC[C@]2(C)[C@@H](C)CCC[C@]2(C)C1=O)OC [AIGNOPSANE KETAL]	> 2.5	inactive	> 2.5	> 2.5	> 2.5	> 10	inactive	–	–	–
C[C@H]1CCC[C@]2(C)C(=O)[C@H](C(O)C(=O)O)CC[C@]12C (some centres undefined) [AIGNOPSANOIC ACID B]	> 2.5	inactive	> 2.5	> 2.5	> 2.5	> 10	inactive	–	–	–
C=C1C[C@H](C)C[C@@H]2CC=C[C@@H](C/C=C\C(=O)O[C@H]3C[C@@H](O[C@H]3/C=C/[C@@H]3CC(C)=CCO3)[C@@H](O)[C@@H](O)C1)O2 [FIJIANOLIDE A]	0.03 (≈ 0.0583 µM)	Active	0.02 (≈ 0.0389 µM)	0.02 (≈ 0.0389 µM)	0.04 (≈ 0.0777 µM)	1.4 (≈ 2.72 µM)	inactive	–	–	–
C/C1=C/C(=O)O[C@@H]2C[C@@H](CC[C@H](C)/C=C\CC(=O)CC1)O[C@@](O)([C@@H]1CSC(=O)N1)C2 [LATRUNCULONE B]	1.18 (≈ 2.7 µM)	inactive	> 2.5	0.8 (≈ 1.83 µM)	0.8 (≈ 1.83 µM)	1 (≈ 2.29 µM)	Active	–	–	–
CO[C@H]1/C=C\[C@@H](C)CC[C@@H]2C[C@H](C[C@](O)([C@@H]3CSC(=O)N3)O2)OC(=O)/C=C(/C)CC[C@@H]1O [LATRUNCULOL B]	> 2.5	inactive	> 2.5	> 2.5	> 2.5	2 (≈ 4.26 µM)	Active	–	–	–
C/C1=C/C(=O)O[C@@H]2C[C@@H](CC[C@H](C)/C=C\[C@H](O)[C@@H](O)CC1)O[C@@](O)([C@@H]1CSC(=O)N1)C2 [LATRUNCULOL A]	0.31 (≈ 0.68 µM)	inactive	> 2.5	0.76 (≈ 1.67 µM)	0.65 (≈ 1.43 µM)	0.09 (≈ 0.198 µM)	Active	–	–	–
CCCCCCC(C)CCCCCCCCCOC[C@H](O)COC1[C@@H](O)[C@H](O)[C@@H](O)[C@@H]1O (some centres undefined) [SACROTRIDE A]	> 2.5	inactive	> 2.5	> 2.5	> 2.5	> 10	inactive	–	–	–
C/C(=C/C(=O)O)CC/C=C/C=C\[C@@H](C)CC[C@@H](O)CCCC(=O)c1csc(=O)[nH]1 [APO LATRUNCULIN T]	> 2.5	inactive	> 2.5	> 2.5	> 2.5	4.8 (≈ 11.4 µM)	inactive	–	–	–
C[C@H]1CCC[C@]2(C)C(=O)/C(=C\C(=O)O)CC[C@]12C [AIGNOPSANOIC ACID A]	> 2.5	inactive	> 2.5	> 2.5	> 2.5	6.5 (≈ 26 µM)	inactive	–	–	–
C/C1=C/C(=O)O[C@@H]2C[C@@H](CC[C@H](C)/C=C\C(=O)CCC1)O[C@@](O)([C@@H]1CSC(=O)N1)C2	> 2.5	inactive	> 2.5	> 2.5	> 2.5	3.6 (≈ 8.23 µM)	inactive	–	–	–
